According to ChEMBL document CHEMBL4002594, “Novel inhibitors of Plasmodium falciparum based on 2,5-disubstituted furans” (Eur J Med Chem, 2017):

How the values were obtained:
Format in all cases: ADME, organism-based
[1] = Plasma concentration in Swiss outbred mouse at 48 mg/kg administered via oral gavage at 10 hrs by LC-MS analysis
How it was run: (§1)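 Single oral administration of 48 mg/kg to male Swiss outbred mice. Plasma concentration-time profile reported as the mean and range of n=2 mice per time point.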

[2] = Plasma concentration in Swiss outbred mouse at 48 mg/kg administered via oral gavage at 1 hr by LC-MS analysis; how it was run: as §1
[3] = Plasma concentration in Sprague-Dawley rat at 1 mg/kg, iv administered as 10 mins infusion measured at 1.17 hrs by LC-MS analysis
How it was run: (§2)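 Male Sprague Dawley rats were dosed IV (nominal 1 mg/kg; 0.9 mg/kg actual) or orally (nominal 20 mg/kg; 19 mg/kg actual). Plasma concentration–time profiles were determined, with n=2 rats per time point, and mean and range reported.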

[4] = (§3) Plasma concentration in Swiss outbred mouse at […], iv at […] by LC-MS analysis
[5] = Plasma concentration in Swiss outbred mouse at […], iv at 10 hrs by LC-MS analysis
[6] = Plasma concentration in Swiss outbred mouse at […], iv at 0.008 hrs by LC-MS analysis
[7] = Plasma concentration in Sprague-Dawley rat at 1 mg/kg, iv administered as 10 mins infusion measured at 16.17 hrs by LC-MS analysis; how it was run: as §2
[8] = Plasma concentration in Swiss outbred mouse at […], iv at 0.5 hrs by LC-MS analysis
[9] = (§4) Plasma concentration in Sprague-Dawley rat at 1 mg/kg, iv administered as 10 mins infusion measured at […] by LC-MS analysis
[10] = Plasma concentration in Swiss outbred mouse at […], iv at 0.08 hrs by LC-MS analysis
[11] = Plasma concentration in Sprague-Dawley rat at 1 mg/kg, iv administered as 10 mins infusion measured at 0.5 hrs by LC-MS analysis; how it was run: as §2
[12] = Plasma concentration in Swiss outbred mouse at 48 mg/kg administered via oral gavage at 0.5 hrs by LC-MS analysis; how it was run: as §1
[13] = Plasma concentration in Swiss outbred mouse at […], iv at 0.033 hrs by LC-MS analysis
[14] = Plasma concentration in Swiss outbred mouse at 48 mg/kg administered via oral gavage at 2 hrs by LC-MS analysis; how it was run: as §1
[15] = Plasma concentration in Swiss outbred mouse at 48 mg/kg administered via oral gavage at […] by LC-MS analysis
[16] = Plasma concentration in Sprague-Dawley rat at 20 mg/kg administered via oral gavage at 0.5 hrs by LC-MS analysis; how it was run: as §2
[17] = Plasma concentration in Swiss outbred mouse at […], iv at 1 hr by LC-MS analysis
[18] = Plasma concentration in Sprague-Dawley rat at 1 mg/kg, iv administered as 10 mins infusion measured at 5.17 hrs by LC-MS analysis; how it was run: as §2
[19] = Plasma concentration in Sprague-Dawley rat at 20 mg/kg administered via oral gavage at 1 hr by LC-MS analysis; how it was run: as §2
[20] = (§5) Plasma concentration in Sprague-Dawley rat at 20 mg/kg administered via oral gavage at […] by LC-MS analysis
[21] = Plasma concentration in Swiss outbred mouse at […], iv at 24 hrs by LC-MS analysis
[22] = Plasma concentration in Swiss outbred mouse at 48 mg/kg administered via oral gavage at 24 hrs by LC-MS analysis; how it was run: as §1
[23] = Plasma concentration in Swiss outbred mouse at 48 mg/kg administered via oral gavage at 7.5 hrs by LC-MS analysis; how it was run: as §1
[24] = as §3; remark: listed apart in the source
[25] = as §4; remark: listed apart in the source
[26] = Plasma concentration in Sprague-Dawley rat at 1 mg/kg, iv administered as 10 mins infusion measured at 0.08 hrs by LC-MS analysis; how it was run: as §2
[27] = Plasma concentration in Sprague-Dawley rat at 1 mg/kg, iv administered as 10 mins infusion measured at 10.17 hrs by LC-MS analysis; how it was run: as §2
[28] = Plasma concentration in Swiss outbred mouse at […], iv at 7.5 hrs by LC-MS analysis
[29] = Plasma concentration in Sprague-Dawley rat at 1 mg/kg, iv administered as 10 mins infusion measured at 2.67 hrs by LC-MS analysis; how it was run: as §2
[30] = Plasma concentration in Sprague-Dawley rat at 20 mg/kg administered via oral gavage at 5 hrs by LC-MS analysis; how it was run: as §2
[31] = Plasma concentration in Swiss outbred mouse at […], iv at 4 hrs by LC-MS analysis
[32] = Plasma concentration in Sprague-Dawley rat at 1 mg/kg, iv administered as 10 mins infusion measured at 24.17 hrs by LC-MS analysis; how it was run: as §2
[33] = Plasma concentration in Sprague-Dawley rat at 20 mg/kg administered via oral gavage at 4 hrs by LC-MS analysis; how it was run: as §2
[34] = Plasma concentration in Swiss outbred mouse at 48 mg/kg administered via oral gavage at 4 hrs by LC-MS analysis; how it was run: as §1
[35] = as §5; remark: listed apart in the source
[36] = Plasma concentration in Swiss outbred mouse at […], iv at 2 hrs by LC-MS analysis

A concentration at 10 h [1] of 192 nM, a concentration at 1 h [2] of 693 nM and a concentration at 1.17 h [3] of 29 nM were found for CN(C)CCCNc1ccc(-c2ccc(F)c(Cl)c2)o1 in this work. It also gave a concentration at […] [4] of 54 nM, a concentration at 10 h [5] of 23 nM and a concentration at 0.008 h [6] of 841 nM. For the same compound, the concentration at 16.17 h [7] was 25 nM, the concentration at 0.5 h [8] was 44 nM and the concentration at […] [9] was 255 nM. The concentration at 0.08 h [10] was 80 nM, the concentration at 0.5 h [11] was 36 nM and the concentration at 0.5 h [12] was 812 nM. The concentration at 0.033 h [13] was 149 nM, the concentration at 2 h [14] was 494 nM and the concentration at […] [15] was 171 nM. For the same compound, the concentration at 0.5 h [16] was 65 nM, the concentration at 1 h [17] was 43 nM and the concentration at 5.17 h [18] was 35 nM. It also gave a concentration at 1 h [19] of 80 nM, a concentration at […] [20] of 45.5 nM and a concentration at 24 h [21] of 22 nM. It also gave a concentration at 24 h [22] of 208 nM, a concentration at 7.5 h [23] of 239 nM and a concentration at […] [24] of 310 nM. It also gave a concentration at […] [25] of 71 nM, a concentration at 0.08 h [26] of 334 nM and a concentration at 10.17 h [27] of 29 nM. The concentration at 7.5 h [28] was 31 nM, the concentration at 2.67 h [29] was 20 nM and the concentration at 5 h [30] was 27 nM. It also gave a concentration at 4 h [31] of 29 nM, a concentration at 24.17 h [32] of 20 nM and a concentration at 4 h [33] of 28 nM. It also gave a concentration at 4 h [34] of 132 nM, a concentration at […] [35] of 50 nM and a concentration at 2 h [36] of 26 nM.
